Calls of active or inactive are those of the source.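 How the source made its calls, unless noted: active means current rise at least 3 SD above the untreated control mean in each of two repeat wells; inactive means the rest.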

The results in this text go back to PubChem BioAssay.

Assay [1] is described as follows: nonspecific flux increase, KCNQ1-free cells – parental CHO cells, counter-screen for KCNQ1 potentiator project (AID 493006;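 active means duplicate-averaged activation above buffer control mean plus 5 SD of those controls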). The following applies: parental CHO-K1 cells, FluxOR thallium flux, at 10 µM; stronger effect = higher value. The method in brief: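 Assay system: parental CHO-K1 cells lacking KCNQ1, loaded with FluxOR thallium dye; timing: dye 90 min RT, compound 20 min RT; signal: kinetic thallium-flux fluorescence; repeats: duplicate wells per compound, percent values averaged; benchmarks: buffer and R-L3 controls; reagent: Potassium/thallium depolarization pulse; read-out: fluorescence change ratio scaled 0% buffer, 100% R-L3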

Assay [2] addresses Potassium voltage-gated channel subfamily KQT member 1 (Homo sapiens) (UniProt P51787). Nature of the assay: enhancement of KCNQ1 channel thallium flux – FluxOR thallium flux, CHO cells, duplicates, confirmation (AID 493007;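 active means potentiation averaged over duplicate wells exceeding buffer-only control mean by more than 3 SD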;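 on outcome: cells depolarized by a potassium plus thallium sulfate stimulus after compound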). The following applies: KCNQ1 cell line, FluxOR thallium flux fluorescence, at 10 µM; stronger effect = higher value, % of reference activator effect, buffer zero. In short, it runs like this: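 material = CHO cells stably expressing the KCNQ1 potassium channel | repeats = duplicate wells per compound | measure = percent activation between buffer and R-L3 responses | signal = FluxOR thallium-flux fluorescence, kinetic read | schedule = FluxOR dye loading 90 min, compound exposure 20 min, room temperature | control set = buffer and R-L3 controls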

Assay [3] deals with Potassium voltage-gated channel subfamily KQT member 2 (Rattus norvegicus) (UniProt O88943). Nature of the assay: KCNQ2 thallium flux enhancement – KCNQ2-CHO-K1 cells, selectivity assay for KCNQ1 potentiator project (AID 493009;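 active means mean duplicate potentiation above the buffer control mean plus 5 SD of buffer wells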;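 further: assay conditions were tuned for KCNQ1 rather than KCNQ2 modulators; signal is max minus min fluorescence divided by baseline after thallium stimulus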). The note with it: FluxOR thallium flux fluorescence, at 10 µM; stronger effect = higher value, scaled: buffer 0, activator control 100.
Assay [4] has as its target Potassium voltage-gated channel subfamily KQT member 1 (Homo sapiens) (UniProt P51787). Description: KCNQ1 activators by electrophysiology – IonWorks patch clamp, KCNQ1-CHO cells, orthogonal assay for KCNQ1 potentiator project, confirmation (AID 493184). The following applies: automated patch clamp current, at 10 µM; stronger effect = higher value. The method in brief:
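Assay system – CHO cells carrying KCNQ1 · Medium – pH 7.4 external bath · Probe or stimulus – depolarizing pulse to +40 mV from -90 mV · Compound dosing – one dose, 10 µM final · Measured by – automated perforated-patch electrophysiology · Measure – % potentiation of steady-state current relative to pre-compound · Repeats – two replicates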

In assay [5] the target is Potassium voltage-gated channel subfamily E member 1 (Homo sapiens) + Potassium voltage-gated channel subfamily KQT member 1 (Homo sapiens) (UniProt P15382+P51787). Nature of the assay: KCNQ1-E1 channel activation – thallium flux, CHO-K1 KCNQ1/E1 cells, selectivity assay for KCNQ1 potentiator project, confirmation (AID 493186;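 active means mean duplicate activation above the buffer control mean plus 5 SD of those controls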). The note with it: FluxOR thallium flux, at 10 µM; stronger effect = higher value. The method in brief:
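Assay system: CHO-K1 cells with KCNQ1/E1 | Dosing: Single compound concentration per well | Incubation: Dye 90 min, compound 20 min, room temperature | Measured by: FluxOR Tl+ flux fluorescence, kinetic read | Controls: Buffer low control, R-L3 high control | Replicates: Duplicate wells per compound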

Sequence of Potassium voltage-gated channel subfamily KQT member 2 (Rattus norvegicus) (O88943 whole entry, looked up): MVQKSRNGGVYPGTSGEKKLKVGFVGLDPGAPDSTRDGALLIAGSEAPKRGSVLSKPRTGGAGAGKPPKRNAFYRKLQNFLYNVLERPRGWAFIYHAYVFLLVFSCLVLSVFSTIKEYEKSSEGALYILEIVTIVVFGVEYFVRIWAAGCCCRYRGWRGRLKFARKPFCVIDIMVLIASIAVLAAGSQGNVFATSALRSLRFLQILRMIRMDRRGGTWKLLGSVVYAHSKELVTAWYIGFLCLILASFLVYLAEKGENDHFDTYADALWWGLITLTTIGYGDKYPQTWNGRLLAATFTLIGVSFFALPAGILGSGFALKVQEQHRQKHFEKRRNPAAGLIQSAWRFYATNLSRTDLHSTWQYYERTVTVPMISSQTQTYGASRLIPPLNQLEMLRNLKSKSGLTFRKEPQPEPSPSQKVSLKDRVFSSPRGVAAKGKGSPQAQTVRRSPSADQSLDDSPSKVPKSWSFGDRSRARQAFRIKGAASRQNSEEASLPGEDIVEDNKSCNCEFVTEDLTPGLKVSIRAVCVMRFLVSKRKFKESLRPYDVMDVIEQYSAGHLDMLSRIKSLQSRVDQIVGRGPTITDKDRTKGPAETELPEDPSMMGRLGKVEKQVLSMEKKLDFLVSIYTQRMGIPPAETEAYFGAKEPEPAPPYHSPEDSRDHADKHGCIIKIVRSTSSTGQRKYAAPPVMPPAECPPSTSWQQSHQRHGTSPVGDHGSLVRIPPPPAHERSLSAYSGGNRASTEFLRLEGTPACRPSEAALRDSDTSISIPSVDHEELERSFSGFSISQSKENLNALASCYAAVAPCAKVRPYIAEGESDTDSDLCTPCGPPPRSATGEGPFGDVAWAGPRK
Sequence of Potassium voltage-gated channel subfamily E member 1 (Homo sapiens) + Potassium voltage-gated channel subfamily KQT member 1 (Homo sapiens) (P51787 whole entry, looked up): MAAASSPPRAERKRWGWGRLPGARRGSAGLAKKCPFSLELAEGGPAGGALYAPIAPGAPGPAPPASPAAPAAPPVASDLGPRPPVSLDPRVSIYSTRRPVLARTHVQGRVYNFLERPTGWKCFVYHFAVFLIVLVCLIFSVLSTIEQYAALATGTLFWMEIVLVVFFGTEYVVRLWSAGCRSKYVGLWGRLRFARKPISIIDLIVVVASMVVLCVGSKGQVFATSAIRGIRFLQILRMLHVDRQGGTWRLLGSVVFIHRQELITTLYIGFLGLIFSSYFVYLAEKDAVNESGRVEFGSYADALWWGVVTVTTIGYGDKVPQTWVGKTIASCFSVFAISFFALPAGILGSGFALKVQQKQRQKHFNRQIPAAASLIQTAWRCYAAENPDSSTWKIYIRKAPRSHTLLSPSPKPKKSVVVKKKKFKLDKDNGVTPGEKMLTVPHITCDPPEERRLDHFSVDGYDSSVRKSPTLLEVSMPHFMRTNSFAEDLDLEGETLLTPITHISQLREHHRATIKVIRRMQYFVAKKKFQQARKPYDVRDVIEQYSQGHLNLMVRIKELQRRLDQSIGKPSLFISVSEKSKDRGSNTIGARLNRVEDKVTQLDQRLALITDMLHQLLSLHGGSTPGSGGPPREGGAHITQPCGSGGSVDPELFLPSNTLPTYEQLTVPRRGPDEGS
Sequence of Potassium voltage-gated channel subfamily KQT member 1 (Homo sapiens) (P51787 whole entry, looked up): as above

In the case of `Cc1cc(C)c2c(=O)n(CC(=O)Nc3ccc(Cl)cc3)sc2n1`, the result in assay [1], in assay [3], in assay [4] and in assay [5] was inactive. In assay [2], the potentiation is 25% (active).

Consider `O=C(Nc1nc2c(Br)cc(Br)cc2c(=O)s1)c1ccco1`, for which the result in assay [1], in assay [2], in assay [3], in assay [4] and in assay [5] was inactive.

Consider `Cc1ccc(C(=O)NC(=S)N2CCN(c3ccccc3F)CC2)cc1`, for which the outcome in assay [1], in assay [2], in assay [3], in assay [4] and in assay [5] was inactive.

Take `Cc1ccc(C)c(N/C(N)=N/c2nc(C)cc(C)n2)c1`: the outcome in assay [1], in assay [2], in assay [3], in assay [4] and in assay [5] was inactive.

Consider `COC(=O)c1sccc1NC(=O)CSc1ccccc1NS(=O)(=O)c1cc(Cl)ccc1Cl`, for which the outcome in assay [1], in assay [2], in assay [3], in assay [4] and in assay [5] was inactive.

As for `C=CCNC(=S)Nc1sc2c(c1C(=O)OCC)CCN(C(=O)OCC)C2`, the outcome in assay [1], in assay [2], in assay [3], in assay [4] and in assay [5] was inactive.

Consider `S=c1nc[nH]c2c1[nH]c1ccc(Cl)cc12`, for which the result in assay [1], in assay [2], in assay [3], in assay [4] and in assay [5] was inactive.

In the case of `NC(=O)CN1C(=O)NC2(CCOc3ccccc32)C1=O` (stereo not given), the result in assay [1], in assay [2], in assay [3], in assay [4] and in assay [5] was inactive.

As to `COCCn1c(C)cc(C(=O)COC(=O)c2ccc([N+](=O)[O-])o2)c1C`, the result in assay [1], in assay [3], in assay [4] and in assay [5] was inactive. In assay [2], the potentiation was 22.5% (active).

In the case of `Cc1nc2c3cc(F)ccc3n(CCN3CCCCC3)c2s1`, the outcome in assay [1], in assay [3], in assay [4] and in assay [5] was inactive. Further, the potentiation in assay [2] was 35% (active).

Consider `O=C(Nc1ccc(Cl)cc1C(F)(F)F)C(Sc1cccc[n+]1[O-])c1ccccc1` (stereo not given), for which the outcome in assay [1], in assay [2], in assay [3], in assay [4] and in assay [5] was inactive.

Consider `CCOC(=O)C(C(=O)OCC)C(C(=O)OCC)N1CCOCC1` (stereo not given), for which the result in assay [1], in assay [2], in assay [4] and in assay [5] was inactive. Besides, the potentiation in assay [3] is 171% (active).

Turning to `CC1CN(c2nc3ccccc3nc2C(C#N)C(=O)NCc2ccc3c(c2)OCO3)CC(C)O1` (stereo not given), the outcome in assay [1], in assay [3], in assay [4] and in assay [5] was inactive. The potentiation in assay [2] was 26% (active).

For `CCc1cc(=O)oc2cc(OC(C)C(=O)NCC(O)c3ccccc3)c(Cl)cc12` (stereo not given), the outcome in assay [1], in assay [2], in assay [3], in assay [4] and in assay [5] was inactive.

Turning to `CCOC(=O)N1CCN(C(=S)NC(=O)c2ccc(F)c(F)c2)CC1`, the outcome in assay [1], in assay [2], in assay [3], in assay [4] and in assay [5] was inactive.

Regarding `FC(F)(F)c1cccc(CN2CCC(c3cc(-c4cccs4)n[nH]3)CC2)c1`, the outcome in assay [1], in assay [2], in assay [3], in assay [4] and in assay [5] was inactive.

In the case of `CCOc1ccc(OCCCN(C)C)cc1`, the outcome in assay [1], in assay [2], in assay [3], in assay [4] and in assay [5] was inactive.

For `CCC(C)N(C(=O)COC(=O)c1cc([N+](=O)[O-])ccc1N1CCOCC1)C1CCS(=O)(=O)C1` (stereo not given), the result in assay [1], in assay [2], in assay [3], in assay [4] and in assay [5] was inactive.

Take `O=C(NNc1ncc(C(F)(F)F)cc1Cl)c1ccc(Cl)c(Cl)c1`: the outcome in assay [1], in assay [2], in assay [4] and in assay [5] was inactive. The potentiation in assay [3] was 198% (active).

Consider `O=C(CN1CCCCCC1)Nc1ccc(Oc2ccccc2)cc1`, for which the outcome in assay [1], in assay [2], in assay [3], in assay [4] and in assay [5] was inactive.

Regarding `CC(=O)Nc1ccc(S(=O)(=O)Nc2nc3ccccc3nc2Nc2ccccc2)cc1`, the result in assay [1], in assay [2], in assay [3], in assay [4] and in assay [5] was inactive.

For the compound `CCOC(=O)C1CCCN(C(=O)Cn2sc3nc(C)cc(C)c3c2=O)C1` (stereo not given), the result in assay [1], in assay [2], in assay [3], in assay [4] and in assay [5] was inactive.

`S=C(NCCc1ccccc1)N/N=C/C1CCCCC1`: the outcome in assay [1], in assay [2], in assay [3], in assay [4] and in assay [5] was inactive.

`O=C(NCc1ccccc1)c1ccc2c(c1)C(=O)N(Cc1cccnc1)C2=O`: the result in assay [1], in assay [3], in assay [4] and in assay [5] was inactive. For the same compound, in assay [2], the potentiation was 17.5% (active).

As to `CC(=O)/C=C/c1ccc2ccccc2n1`, the outcome in assay [1], in assay [2], in assay [3], in assay [4] and in assay [5] was inactive.

As to `Cc1ccc(-c2ccc(/C=C3\C(=O)ON=C3c3ccccc3)o2)c([N+](=O)[O-])c1`, the result in assay [1], in assay [3], in assay [4] and in assay [5] was inactive. In assay [2], the potentiation was 29% (active).

For the compound `Cc1sc2ncnc(N3CCN(Cc4ccccc4)CC3)c2c1-c1ccccc1`, the outcome in assay [1], in assay [3], in assay [4] and in assay [5] was inactive. The potentiation in assay [2] is 184% (active).

Turning to `Cc1[nH][nH]c(=O)c1C(c1ccc(-c2ccc(Cl)c(Cl)c2)o1)c1c(C)[nH][nH]c1=O`, the result in assay [1], in assay [3], in assay [4] and in assay [5] was inactive. The potentiation in assay [2] is 30% (active).

As for `O=C(NCc1ccccn1)C1CCN(Cc2cccc(OCc3ccccc3)c2)CC1`, the outcome in assay [1], in assay [2], in assay [3], in assay [4] and in assay [5] was inactive.
